Experimental findings from ChEMBL document CHEMBL4270526, “A novel NAE/UAE dual inhibitor LP0040 blocks neddylation and ubiquitination leading to growth inhibition and apoptosis of cancer cells” (Eur J Med Chem, 2018) are described below.

The test system of test [1] is BXPC-3. Description: Antiproliferative activity against human BxPC3 cells after 48 hrs by CCK8 assay. Format: functional, cell-based. As to conditions: BXPC-3, 48 h. In outline: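 Cells seeded at 6 × 10^3 cells/well and left 12 h at 37 °C, 5% CO2. Medium then replaced with serial compound dilutions, bortezomib as positive control. After 48 h, CCK-8 added for 4 h and absorbance read at 450 nm. Three repeats; IC50 from normalized nonlinear regression of inhibition curves.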

The target of test [2] is Serine/threonine-protein kinase PLK1 (Homo sapiens) (UniProt P53350). Description: Inhibition of PLK (unknown origin) at 30 uM relative to control.
Sequence of Serine/threonine-protein kinase PLK1 (Homo sapiens) (P53350 whole entry): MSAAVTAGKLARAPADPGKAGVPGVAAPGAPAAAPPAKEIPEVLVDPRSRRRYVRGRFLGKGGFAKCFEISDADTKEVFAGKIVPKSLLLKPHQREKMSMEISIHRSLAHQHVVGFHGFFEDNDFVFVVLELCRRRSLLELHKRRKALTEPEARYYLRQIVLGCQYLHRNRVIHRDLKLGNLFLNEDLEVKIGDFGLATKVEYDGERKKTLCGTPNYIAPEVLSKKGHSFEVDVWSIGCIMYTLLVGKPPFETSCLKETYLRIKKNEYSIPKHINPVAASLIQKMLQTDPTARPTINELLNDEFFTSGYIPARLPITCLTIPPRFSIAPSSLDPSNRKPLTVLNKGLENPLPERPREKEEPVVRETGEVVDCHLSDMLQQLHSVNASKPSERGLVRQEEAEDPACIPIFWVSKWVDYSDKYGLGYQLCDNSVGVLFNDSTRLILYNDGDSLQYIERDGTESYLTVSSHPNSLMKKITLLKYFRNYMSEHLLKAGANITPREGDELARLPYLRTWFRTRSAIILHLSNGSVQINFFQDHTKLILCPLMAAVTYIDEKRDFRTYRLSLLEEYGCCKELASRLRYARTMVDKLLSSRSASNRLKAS
In test [3] the target is SUMO-activating enzyme (Homo sapiens) (UniProt Q9UBE0+Q9UBT2). Kind of test: Inhibition of SAE in human AGS cells assessed as reduction in […]-SUMO conjugation level at 2 to 10 uM after 24 hrs by Western blot analysis. The format is cell-based. Put shortly: (§1)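 AGS cells given 2, 4, 6, 8 or 10 μM compound or 0.1% DMSO for 24 h, washed in ice-cold PBS and lysed in RIPA on ice. Equal protein loads run by SDS-PAGE: non-reducing for NEDD8/SUMO/Ub conjugates, reducing for p27, NRF2, CDT1 and cleaved caspase-3. Blotted to PVDF with primary antibody overnight at 4 °C and HRP secondary, ECL detection, densitometry. Three repeats.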

For test [4], the target named is T1, NEDD8 activating enzyme (Homo sapiens) (UniProt Q8TBC4+Q13564). Description: Inhibition of NAE in human AGS cells assessed as reduction in Ubc12-NEDD8 conjugation level after 24 hrs by Western blot analysis. Format: cell-based. In outline: as §1
The target in test [5] is T1, NEDD8 activating enzyme (Homo sapiens). Description: Inhibition of NAE-mediated CRL neddylation in human AGS cells assessed as increase in p27 level up to 10 uM after 24 hrs by Western blot analysis. The format is cell-based. Put shortly: as §1
The test system of test [6] is AGS. Kind of test: Induction of apoptosis in human AGS cells assessed as early apoptotic cells at 6 uM after 36 hrs by Annexin-V-FITC/propidium iodide staining based flow cytometry (reference value: 4.44%). The format is functional.
For test [7], the target named is Inhibitor of nuclear factor kappa-B kinase subunit beta (Homo sapiens) (UniProt O14920). Kind of test: Inhibition of IKKB (unknown origin) at 30 uM relative to control.
Sequence of Inhibitor of nuclear factor kappa-B kinase subunit beta (Homo sapiens) (O14920 whole entry): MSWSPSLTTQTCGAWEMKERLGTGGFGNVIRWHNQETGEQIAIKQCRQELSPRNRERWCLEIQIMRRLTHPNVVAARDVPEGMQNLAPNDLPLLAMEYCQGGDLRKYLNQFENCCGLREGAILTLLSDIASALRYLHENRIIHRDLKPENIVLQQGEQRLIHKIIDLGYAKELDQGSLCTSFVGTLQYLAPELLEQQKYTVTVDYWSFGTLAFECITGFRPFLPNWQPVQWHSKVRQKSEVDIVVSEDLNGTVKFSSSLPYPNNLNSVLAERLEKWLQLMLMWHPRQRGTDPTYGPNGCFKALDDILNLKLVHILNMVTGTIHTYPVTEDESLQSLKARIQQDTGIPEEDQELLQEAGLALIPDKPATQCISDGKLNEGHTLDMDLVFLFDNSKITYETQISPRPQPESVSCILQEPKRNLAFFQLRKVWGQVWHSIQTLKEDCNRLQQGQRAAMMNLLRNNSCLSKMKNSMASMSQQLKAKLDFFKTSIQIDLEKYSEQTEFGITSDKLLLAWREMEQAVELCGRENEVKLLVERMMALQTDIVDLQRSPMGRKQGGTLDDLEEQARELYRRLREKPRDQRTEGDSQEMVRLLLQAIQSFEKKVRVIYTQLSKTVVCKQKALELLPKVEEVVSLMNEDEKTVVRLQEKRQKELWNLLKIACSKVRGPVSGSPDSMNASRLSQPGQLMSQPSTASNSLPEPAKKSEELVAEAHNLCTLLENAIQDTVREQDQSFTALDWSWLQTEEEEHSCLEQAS

SMILES strings stand for the structures. The source made the active and inactive calls. The calls are words filed in the database; no cut-off is given here.

On to `O=c1cc(-c2ccc(-c3ccccc3)cc2)c2ccc(N3CCC(NCCc4ccccc4)CC3)cc2o1`, for which, in test [1], the concentration for half-maximal inhibition (IC50) came out at 2800 nM. Moreover, the inhibition was 5.58% in test [2], “Dose-dependent effect” in test [4] and 1.07% in test [7]. The inhibition result in test [3] was “inactive”. The inhibition result in test [5] was “Active”. Further, the Activity in test [6] stood at 45.91%.
